In ChEMBL document CHEMBL1151705, “Novel azalides derived from 16-membered macrolides. Part II: Isolation of the linear 9-formylcarboxylic acid and its sequential macrocyclization with an amino alcohol or an azidoamine” (2008):
In brackets after ≈: the same amount, converted by molar mass.

Experiments:
Type in all cases: functional
Streptococcus pneumoniae [1] = assay: Antimicrobial activity against Streptococcus pneumoniae 8 expressing inducible ermB after 20 hrs by agar dilution method
Summary of the method: (§1)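 Streptococci, H. influenzae and M. catarrhalis were precultured on blood agar plates. Suspensions of about 10⁶ CFU/ml were inoculated onto sensitivity disk agar supplemented with 5% horse blood and incubated at 37 °C for 20 h. MIC was read as the lowest drug concentration with no visible growth.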

Streptococcus pneumoniae [2] = assay: Antimicrobial activity against Streptococcus pneumoniae 9 expressing mefA after 20 hrs by agar dilution method; conditions: Streptococcus pneumoniae, 20 h; read-out: MIC; summary of the method: as §1
Streptococcus pneumoniae [3] = assay: Antimicrobial activity against Streptococcus pneumoniae 10 expressing mefA after 20 hrs by agar dilution method; conditions: Streptococcus pneumoniae, 20 h; read-out: MIC; summary of the method: as §1
Streptococcus pyogenes [4] = assay: Antimicrobial activity against drug-susceptible Streptococcus pyogenes 1 after 20 hrs by agar dilution method; conditions: Streptococcus pyogenes, 20 h; read-out: MIC; summary of the method: as §1
Streptococcus pyogenes [5] = assay: Antimicrobial activity against Streptococcus pyogenes 2 constitutively expressing ermB after 20 hrs by agar dilution method; summary of the method: as §1
Streptococcus pyogenes [6] = assay: Antimicrobial activity against Streptococcus pyogenes 3 expressing mefA after 20 hrs by agar dilution method; conditions: Streptococcus pyogenes, 20 h; read-out: MIC; summary of the method: as §1
Moraxella catarrhalis [7] = assay: Antimicrobial activity against drug-susceptible Moraxella catarrhalis 1 after 20 hrs by agar dilution method; summary of the method: as §1
Moraxella catarrhalis [8] = assay: Antimicrobial activity against drug-susceptible Moraxella catarrhalis 2 after 20 hrs by agar dilution method; conditions: Moraxella catarrhalis, 20 h; read-out: MIC; summary of the method: as §1
Haemophilus influenzae [9] = assay: Antimicrobial activity against drug-susceptible Haemophilus influenzae 1 after 20 hrs by agar dilution method; conditions: Haemophilus influenzae, 20 h; read-out: MIC; summary of the method: as §1
Haemophilus influenzae [10] = assay: Antimicrobial activity against drug-susceptible Haemophilus influenzae 2 after 20 hrs by agar dilution method; conditions: Haemophilus influenzae, 20 h; read-out: MIC; summary of the method: as §1
Haemophilus influenzae [11] = assay: Antimicrobial activity against drug-susceptible Haemophilus influenzae 3 after 20 hrs by agar dilution method; conditions: Haemophilus influenzae, 20 h; read-out: MIC; summary of the method: as §1
Haemophilus influenzae [12] = assay: Antimicrobial activity against drug-susceptible Haemophilus influenzae 4 after 20 hrs by agar dilution method; conditions: Haemophilus influenzae, 20 h; read-out: MIC; summary of the method: as §1
Staphylococcus aureus [13] = assay: Antimicrobial activity against drug-susceptible Staphylococcus aureus 209P JC-1 after 20 hrs by agar dilution method; conditions: Staphylococcus aureus, 209P, 20 h; read-out: MIC
Summary of the method: (§2)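 Agar dilution MIC. S. aureus seed culture was grown in sensitivity test broth. Cell suspension (about 10⁶ CFU/ml) was inoculated onto sensitivity disk agar with 5% horse blood and incubated at 37 °C for 20 h. MIC was the lowest drug concentration that prevented visible growth.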

Staphylococcus aureus [14] = assay: Antimicrobial activity against drug-susceptible Staphylococcus aureus 2 after 20 hrs by agar dilution method; conditions: Staphylococcus aureus, 20 h; read-out: MIC; summary of the method: as §2
Staphylococcus aureus [15] = assay: Antimicrobial activity against drug-susceptible Staphylococcus aureus 3 after 20 hrs by agar dilution method; conditions: Staphylococcus aureus, 20 h; read-out: MIC; summary of the method: as §2
Staphylococcus aureus [16] = assay: Antimicrobial activity against Staphylococcus aureus 4 constitutively expressing ermA after 20 hrs by agar dilution method; summary of the method: as §2
Staphylococcus aureus [17] = assay: Antimicrobial activity against Staphylococcus aureus 5 expressing inducible ermB after 20 hrs by agar dilution method; conditions: Staphylococcus aureus, 20 h; read-out: MIC; summary of the method: as §2
Streptococcus pneumoniae [18] = assay: Antimicrobial activity against drug-susceptible Streptococcus pneumoniae DP1 Type1 after 20 hrs by agar dilution method; conditions: Streptococcus pneumoniae, 20 h; read-out: MIC; summary of the method: as §1
Streptococcus pneumoniae [19] = assay: Antimicrobial activity against drug-susceptible Streptococcus pneumoniae 2 after 20 hrs by agar dilution method; conditions: Streptococcus pneumoniae, 20 h; read-out: MIC; summary of the method: as §1
Streptococcus pneumoniae [20] = assay: Antimicrobial activity against drug-susceptible Streptococcus pneumoniae 3 after 20 hrs by agar dilution method; conditions: Streptococcus pneumoniae, 20 h; read-out: MIC; summary of the method: as §1
Streptococcus pneumoniae [21] = assay: Antimicrobial activity against Streptococcus pneumoniae 4 constitutively expressing ermB after 20 hrs by agar dilution method; conditions: Streptococcus pneumoniae, 20 h; read-out: MIC; summary of the method: as §1
Streptococcus pneumoniae [22] = assay: Antimicrobial activity against Streptococcus pneumoniae 5 constitutively expressing ermB/mefA after 20 hrs by agar dilution method; conditions: Streptococcus pneumoniae, 20 h; read-out: MIC; summary of the method: as §1
Streptococcus pneumoniae [23] = assay: Antimicrobial activity against Streptococcus pneumoniae 6 constitutively expressing ermB after 20 hrs by agar dilution method; conditions: Streptococcus pneumoniae, 20 h; read-out: MIC; summary of the method: as §1
Streptococcus pneumoniae [24] = assay: Antimicrobial activity against Streptococcus pneumoniae 7 expressing inducible ermB after 20 hrs by agar dilution method; conditions: Streptococcus pneumoniae, 20 h; read-out: MIC; summary of the method: as §1
Staphylococcus aureus [25] = assay: Antimicrobial activity against Staphylococcus aureus 6 expressing inducible ermB after 20 hrs by agar dilution method; summary of the method: as §2
[26] = Streptococcus pneumoniae, 20 h, read-out: MIC
[27] = Moraxella catarrhalis, 20 h, read-out: MIC

MIC (Streptococcus pneumoniae [2]) [µg/mL] | MIC (Streptococcus pneumoniae [3]) [µg/mL] | MIC (Streptococcus pyogenes [4]) [µg/mL] | MIC (Streptococcus pyogenes [5]) [µg/mL] | MIC (Streptococcus pyogenes [6]) [µg/mL] | MIC (Moraxella catarrhalis [8]) [µg/mL] | MIC (Haemophilus influenzae [9]) [µg/mL] | MIC (Haemophilus influenzae [10]) [µg/mL] | MIC (Haemophilus influenzae [11]) [µg/mL] | MIC (Haemophilus influenzae [12]) [µg/mL] | MIC (Staphylococcus aureus [13]) [µg/mL] | MIC (Staphylococcus aureus [14]) [µg/mL] | MIC (Staphylococcus aureus [15]) [µg/mL] | MIC (Staphylococcus aureus [16]) [µg/mL] | MIC (Staphylococcus aureus [17]) [µg/mL] | MIC (Streptococcus pneumoniae [18]) [µg/mL] | MIC (Streptococcus pneumoniae [19]) [µg/mL] | MIC (Streptococcus pneumoniae [20]) [µg/mL] | MIC (Streptococcus pneumoniae [21]) [µg/mL] | MIC (Streptococcus pneumoniae [22]) [µg/mL] | Structure (SMILES) | also measured
0.13 (≈ 0.132 µM) | 0.13 (≈ 0.132 µM) | 0.25 (≈ 0.254 µM) | 32 (≈ 32.5 µM) | 1 (≈ 1.01 µM) | 2 (≈ 2.03 µM) | 32 (≈ 32.5 µM) | 8 (≈ 8.12 µM) | 16 (≈ 16.2 µM) | 16 (≈ 16.2 µM) | 0.5 (≈ 0.507 µM) | 2 (≈ 2.03 µM) | 0.5 (≈ 0.507 µM) | 64 (≈ 65 µM) | 0.5 (≈ 0.507 µM) | 0.06 (≈ 0.0609 µM) | 0.06 (≈ 0.0609 µM) | 0.13 (≈ 0.132 µM) | 32 (≈ 32.5 µM) | 32 (≈ 32.5 µM) | CCOC(=O)[C@H]1[C@H](C)O[C@@H](O[C@H]2[C@H](N(C)C)[C@@H](O)[C@H](O[C@H]3[C@@H](CC=O)C[C@@H](C)[C@@H](O)CN(C)CCC[C@H](C/C=C/c4ccc5ccccc5c4)OC(=O)C[C@@H](OC(=O)CC)[C@@H]3OC)O[C@@H]2C)C[C@@]1(C)O | MIC (Streptococcus pneumoniae [1]; [26]): 8 µg/mL (≈ 8.12 µM); MIC (Moraxella catarrhalis [7]; [27]): 2 µg/mL (≈ 2.03 µM); MIC (Streptococcus pneumoniae [23]): 32 µg/mL (≈ 32.5 µM); MIC (Streptococcus pneumoniae [24]): 8 µg/mL (≈ 8.12 µM); MIC (Staphylococcus aureus [25]): 1 µg/mL (≈ 1.01 µM)
0.06 | 0.06 | 0.13 | > 128 | 0.5 | 2 | 32 | 1 | 8 | 16 | 0.5 | 1 | 0.25 | > 128 | 0.5 | 0.03 | 0.06 | 0.06 | > 128 | > 128 | CCOC(=O)[C@H]1[C@H](C)O[C@@H](O[C@H]2[C@H](N(C)C)[C@@H](O)[C@H](O[C@H]3[C@@H](CC=O)C[C@@H](C)[C@@H](O)CN(C)CCC(CCCc4cnc5ccccc5c4)NC(=O)C[C@@H](OC(=O)CC)[C@@H]3OC)O[C@@H]2C)C[C@@]1(C)O (mixture of isomers) | MIC (Streptococcus pneumoniae [1]): 64 µg/mL; MIC (Moraxella catarrhalis [7]): 2 µg/mL; MIC (Streptococcus pneumoniae [23]): > 128 µg/mL; MIC (Streptococcus pneumoniae [24]): 16 µg/mL; MIC (Staphylococcus aureus [25]): 0.5 µg/mL
0.06 (≈ 0.0642 µM) | 0.06 (≈ 0.0642 µM) | 0.13 (≈ 0.139 µM) | > 128 | 0.5 (≈ 0.535 µM) | 1 (≈ 1.07 µM) | 64 (≈ 68.4 µM) | 8 (≈ 8.55 µM) | 16 (≈ 17.1 µM) | 8 (≈ 8.55 µM) | 0.5 (≈ 0.535 µM) | 1 (≈ 1.07 µM) | 0.25 (≈ 0.267 µM) | > 128 | 0.25 (≈ 0.267 µM) | 0.03 (≈ 0.0321 µM) | 0.06 (≈ 0.0642 µM) | 0.06 (≈ 0.0642 µM) | 128 (≈ 137 µM) | > 128 | CCOC(=O)[C@H]1[C@H](C)O[C@@H](O[C@H]2[C@H](N(C)C)[C@@H](O)[C@H](O[C@H]3[C@@H](CC=O)C[C@@H](C)[C@@H](O)CN(C)CCC[C@H](C/C=C/c4ccccc4)OC(=O)C[C@@H](OC(=O)CC)[C@@H]3OC)O[C@@H]2C)C[C@@]1(C)O | MIC (Streptococcus pneumoniae [1]; [26]): 4 µg/mL (≈ 4.28 µM); MIC (Moraxella catarrhalis [7]; [27]): 1 µg/mL (≈ 1.07 µM); MIC (Streptococcus pneumoniae [23]): > 128 µg/mL; MIC (Streptococcus pneumoniae [24]): 2 µg/mL (≈ 2.14 µM); MIC (Staphylococcus aureus [25]): 0.5 µg/mL (≈ 0.535 µM)
0.06 (≈ 0.0608 µM) | 0.03 (≈ 0.0304 µM) | 0.06 (≈ 0.0608 µM) | > 128 | 0.5 (≈ 0.507 µM) | 1 (≈ 1.01 µM) | 32 (≈ 32.4 µM) | 2 (≈ 2.03 µM) | 8 (≈ 8.11 µM) | 8 (≈ 8.11 µM) | 0.5 (≈ 0.507 µM) | 1 (≈ 1.01 µM) | 0.25 (≈ 0.253 µM) | > 128 | 0.25 (≈ 0.253 µM) | 0.015 (≈ 0.0152 µM) | 0.03 (≈ 0.0304 µM) | 0.03 (≈ 0.0304 µM) | 128 (≈ 130 µM) | 128 (≈ 130 µM) | CCOC(=O)[C@H]1[C@H](C)O[C@@H](O[C@H]2[C@H](N(C)C)[C@@H](O)[C@H](O[C@H]3[C@@H](CC=O)C[C@@H](C)[C@@H](O)CN(C)CCC[C@H](C/C=C/c4cnc5ccccc5c4)OC(=O)C[C@@H](OC(=O)CC)[C@@H]3OC)O[C@@H]2C)C[C@@]1(C)O | MIC (Streptococcus pneumoniae [1]; [26]): 8 µg/mL (≈ 8.11 µM); MIC (Moraxella catarrhalis [7]; [27]): 1 µg/mL (≈ 1.01 µM); MIC (Streptococcus pneumoniae [23]): 128 µg/mL (≈ 130 µM); MIC (Streptococcus pneumoniae [24]): 8 µg/mL (≈ 8.11 µM); MIC (Staphylococcus aureus [25]): 0.5 µg/mL (≈ 0.507 µM)
